The text below walks through data of ChEMBL document CHEMBL5029182, “Discovery of aryl aminothiazole γ-secretase modulators with novel effects on amyloid β-peptide production” (Bioorg Med Chem Lett, 2021).

Holding throughout (assay type): cell-based
The target in experiment [1] is T1, Gamma-secretase (Homo sapiens) (UniProt Q96BI3+Q9NZ42+Q8WW43+P49768+Q92542+P49810). The experiment is described as follows: Modulation of gamma secretase in HEK293 cells expressing APP-C99 assessed as decrease in Abeta40 levels at up to 10 uM incubated for 2 hrs by sandwich ELISA. Particulars: dose microM <=10, time 2.0 hrs. In short, it runs like this:
(§1)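 Concentration-response in HEK293 cells stably expressing C99 (APP C-terminal 99 residues with signal sequence), up to a maximum of 10 μM. Secreted Aβ37, Aβ38, Aβ40 and Aβ42 in medium each measured by a specific sandwich ELISA. Total secreted Aβ also determined by ELISA. Levels compared against DMSO vehicle alone.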
In general terms: ELISA stands for enzyme-linked immunosorbent assay.

For experiment [2], the target named is T1, Gamma-secretase (Homo sapiens). The experiment in a line: Modulation of gamma secretase in HEK293 cells expressing APP-C99 assessed as decrease in Abeta42 levels at up to 10 uM incubated for 2 hrs by sandwich ELISA. Particulars: dose microM <=10, time 2.0 hrs. In short, it runs like this: as §1
The target is the same in experiment [3]. The experiment in a line: Modulation of gamma secretase in HEK293 cells expressing APP-C99 assessed as increase in Abeta37 levels at up to 10 uM incubated for 2 hrs by sandwich ELISA. Particulars: filed as modulator, dose microM <=10, time 2.0 hrs. In short, it runs like this:
as §1

The target is the same in experiment [4]. The experiment in a line: Modulation of gamma secretase in HEK293 cells expressing APP-C99 assessed as increase in Abeta38 levels at up to 10 uM incubated for 2 hrs by sandwich ELISA. The settings on record: dose microM <=10, time 2.0 hrs. Put shortly:
as §1

Experiment [5] shares this target. The experiment is described as follows: Modulation of gamma secretase in HEK293 cells expressing APP-C99 assessed as decrease in Abeta40 levels at 5 uM incubated for 2 hrs by sandwich ELISA. In short, it runs like this: (§2)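 HEK293 cells stably expressing C99 with signal sequence, grown in 24-well plates. Single compound concentration 5 μM as initial screen. Aβ37, Aβ38, Aβ40 and Aβ42 secreted into medium each quantified by a specific two-antibody sandwich ELISA. Levels compared with DMSO vehicle alone.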

Experiment [6] shares this target. The experiment is described as follows: Modulation of gamma secretase in HEK293 cells expressing APP-C99 assessed as decrease in Abeta42 levels at 5 uM incubated for 2 hrs by sandwich ELISA. In short, it runs like this:
as §2

The target is the same in experiment [7]. The experiment is described as follows: Modulation of gamma secretase in HEK293 cells expressing APP-C99 assessed as increase in Abeta37 levels at 5 uM incubated for 2 hrs by sandwich ELISA. In short, it runs like this:
as §2

Experiment [8] shares this target. The experiment in a line: Modulation of gamma secretase in HEK293 cells expressing APP-C99 assessed as increase in Abeta38 levels at 5 uM incubated for 2 hrs by sandwich ELISA. In short, it runs like this: as §2
For experiment [9] the target is unchanged. The experiment in a line: Modulation of gamma secretase in HEK293 cells expressing APP-C99 assessed as effect on amyloid beta peptide levels at up to 10 uM incubated for 2 hrs by sandwich ELISA. Particulars: dose microM <=10, time 2.0 hrs. Put shortly: as §1
Experiment [10] shares this target. The experiment is described as follows: Modulation of gamma secretase in HEK293 cells expressing APP-C99 assessed as increase in Abeta37 levels incubated for 2 hrs by sandwich ELISA. The settings on record: filed as modulator. Put shortly:
(§3)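 HEK293 cells transiently transfected with C99 (APP C-terminal fragment carrying a signal sequence for membrane insertion) and treated over a concentration range. Secreted Aβ37, Aβ38, Aβ40 and Aβ42 in medium each detected by a specific two-antibody sandwich ELISA. Levels expressed relative to DMSO vehicle alone.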

Experiment [11] has the same target. The experiment is described as follows: Modulation of gamma secretase in HEK293 cells expressing APP-C99 assessed as decrease in Abeta40 levels incubated for 2 hrs by sandwich ELISA. Put shortly:
as §3

Experiment [12] shares this target. The experiment is described as follows: Modulation of gamma secretase in HEK293 cells expressing APP-C99 assessed as decrease in Abeta42 levels incubated for 2 hrs by sandwich ELISA. Put shortly: as §3
For experiment [13] the target is unchanged. The experiment in a line: Modulation of gamma secretase in HEK293 cells expressing APP-C99 assessed as increase in Abeta38 levels incubated for 2 hrs by sandwich ELISA. Particulars: filed as modulator. Put shortly: as §3

Calls of active or inactive are those of the source. The calls are words filed in the database; no cut-off is given here.

Consider `Cc1cn(-c2ccc(-c3csc(Nc4cc(F)c(F)cc4F)n3)cc2F)cn1`, for which the outcome in experiment [1], in [2] and in [4] was inactive. In addition, in experiment [3], the outcome was Active.

Regarding `Cc1cn(-c2ccc(-c3csc(Nc4cc(Cl)c(Cl)cc4Cl)n3)cc2F)cn1`, the result in [5], in experiment [6], in experiment [7] and in [8] was inactive.

On to `Cc1cn(-c2ccc(-c3csc(Nc4cc(Br)c(Br)cc4Br)n3)cc2F)cn1`, for which the outcome in [5] and in experiment [6] was inactive. In addition, the result in experiment [7] (filed as modulator) and in experiment [8] (filed as modulator) was Active.

As to `Cc1cn(-c2ccc(-c3csc(Nc4cc(C)c(C)cc4C)n3)cc2F)cn1`, the result in [9] (filed as modulator) was Active.

For `Cc1cn(-c2ccc(-c3csc(NCc4ccccc4)n3)cc2F)cn1`, the outcome in [9] (filed as modulator) was Active.

For the compound `Cc1cn(-c2ccc(-c3csc(Nc4ccc(O)cc4)n3)cc2F)cn1`, the result in [9] (filed as modulator) was Active.

Take `Cc1cn(-c2ccc(-c3csc(NC4CCCCC4)n3)cc2F)cn1`: the outcome in experiment [9] (filed as modulator) was Active.

As to `Cc1ccc(Nc2nc(-c3ccc(-n4cnc(C)c4)c(F)c3)cs2)c(F)c1`, the Activity result in experiment [10] and in experiment [13] was “Dose-Dependent Effect” each time. For the same compound, the result in experiment [11] and in experiment [12] was inactive.

With `Cc1cn(-c2ccc(-c3csc(Nc4ccc(F)cc4F)n3)cc2F)cn1`, the outcome in experiment [5] and in experiment [6] was inactive. For the same compound, the result in experiment [7] (filed as modulator) and in experiment [8] (filed as modulator) was Active.

Turning to `Cc1cn(-c2ccc(-c3csc(Nc4ccccc4)n3)cc2F)cn1`, the outcome in experiment [9] was inactive.

As to `Cc1cn(-c2ccc(-c3csc(Nc4cc(F)ccc4C)n3)cc2F)cn1`, the Activity result in [10] and in [13] was “Dose-Dependent Effect” throughout. The outcome in [11] and in [12] was inactive.

With `Cc1cn(-c2ccc(-c3csc(Nc4cc(F)ccc4F)n3)cc2F)cn1`, the outcome in experiment [5], in experiment [6], in experiment [7] and in [8] was inactive.

`CCc1cc(Nc2nc(-c3ccc(-n4cnc(C)c4)c(F)c3)cs2)c(F)cc1C`: the outcome in experiment [5] (filed as modulator) and in [6] (filed as modulator) was Active.

For `CCc1cc(Nc2nc(-c3ccc(-n4cnc(C)c4)c(F)c3)cs2)c(C)cc1C`, in experiment [9] (filed as modulator), the outcome was Active.

Turning to `Cc1cn(-c2ccc(-c3csc(Nc4c(F)cccc4F)n3)cc2F)cn1`, the result in [5], in [6], in experiment [7] and in [8] was inactive.

Consider `Cc1ccc(Nc2nc(-c3ccc(-n4cnc(C)c4)c(F)c3)cs2)c(C)c1`, for which the outcome in experiment [9] was inactive.

On to `Cc1cn(-c2ccc(-c3csc(Nc4cc(C)c(C)cc4F)n3)cc2F)cn1`, for which the result in experiment [5] and in experiment [6] was inactive. In addition, the result in experiment [7] (filed as modulator) and in [8] (filed as modulator) was Active.

Turning to `Cc1cn(-c2ccc(-c3csc(NC4C5CC6CC(C5)CC4C6)n3)cc2F)cn1` (stereo unspecified), the result in experiment [9] (filed as modulator) was Active.

Turning to `Cc1cn(-c2ccc(-c3csc(Nc4ccc(Cl)cc4Cl)n3)cc2F)cn1`, the result in [5] and in [6] was inactive. Moreover, the result in experiment [7] (filed as modulator) and in experiment [8] (filed as modulator) was Active.

As for `Cc1cn(-c2ccc(-c3csc(Nc4cccc(F)c4)n3)cc2F)cn1`, the outcome in experiment [5] and in [6] was inactive. Moreover, the outcome in experiment [7] (filed as modulator) and in experiment [8] (filed as modulator) was Active.

For the compound `Cc1cn(-c2ccc(-c3csc(Nc4ccccc4F)n3)cc2F)cn1`, the outcome in experiment [5] and in [6] was inactive. Further, the outcome in [7] (filed as modulator) and in experiment [8] (filed as modulator) was Active.

As to `Cc1cn(-c2ccc(-c3csc(Nc4ccc(F)c(F)c4)n3)cc2F)cn1`, the result in experiment [5], in experiment [6], in experiment [7] and in experiment [8] was inactive.

`Cc1cn(-c2ccc(-c3csc(Nc4c(F)cc(F)cc4F)n3)cc2F)cn1`: the result in experiment [5] (filed as modulator), in experiment [6] (filed as modulator), in [7] (filed as modulator) and in experiment [8] (filed as modulator) was Active.

Regarding `Cc1cn(-c2ccc(-c3csc(Nc4cccc(F)c4F)n3)cc2F)cn1`, the outcome in experiment [5], in experiment [6], in experiment [7] and in experiment [8] was inactive.

With `Cc1cn(-c2ccc(-c3csc(Nc4ccc(F)cc4)n3)cc2F)cn1`, the result in experiment [5] and in experiment [6] was inactive. For the same compound, the result in experiment [7] (filed as modulator) and in experiment [8] (filed as modulator) was Active.

Turning to `Cc1cn(-c2ccc(-c3csc(Nc4ccc([N+](=O)[O-])cc4)n3)cc2F)cn1`, the outcome in experiment [9] (filed as modulator) was Active.

With `Cc1ccc(F)c(Nc2nc(-c3ccc(-n4cnc(C)c4)c(F)c3)cs2)c1`, the Activity result in experiment [10] and in experiment [13] was “Dose-Dependent Effect” each time. Besides, the result in [11] and in experiment [12] was inactive.

As for `Cc1cn(-c2ccc(-c3csc(Nc4cc(F)c(C)cc4C)n3)cc2F)cn1`, the outcome in experiment [5], in [6], in [7] and in experiment [8] was inactive.

As to `Cc1cn(-c2ccc(-c3csc(Nc4ccc(F)cc4C)n3)cc2F)cn1`, the Activity result in [10] and in experiment [13] was “Dose-Dependent Effect” each time. Besides, the result in experiment [11] and in experiment [12] was inactive.

As to `Cc1cn(-c2ccc(-c3csc(Nc4cc(C)c(F)cc4C)n3)cc2F)cn1`, the outcome in experiment [5] and in experiment [6] was inactive. In addition, the outcome in experiment [7] (filed as modulator) and in experiment [8] (filed as modulator) was Active.
